Active and inactive are the calls of the source. The calls are words filed in the database; no cut-off is given here. Where a SMILES comes first, the peptide text is derived from it. [ ]: non-standard residue; d: D form. The star is where a group is joined. Quinoline(6-carbonyl) = O=C(c1ccc2ncccc2c1)*; Propanoyl(3-(3-pyridyl)) = O=C(CCc1cccnc1)*; Acetyl(pyridin-2-yl) = O=C(Cc1ccccn1)*; 1Nal = N[C@@H](Cc1cccc2ccccc12)C(=O)O; Butanoyl(4-cHex) = O=C(CCCC1CCCCC1)*; Propanoyl(3-cHex) = O=C(CCC1CCCCC1)*; Acetyl(3-pyridyl) = O=C(Cc1cccnc1)*; Acetyl(4-pyridyl) = O=C(Cc1ccncc1)*; Butanoyl(4-Ph) = O=C(CCCc1ccccc1)*; Hydrocinnamoyl = O=C(CCc1ccccc1)*; Quinaldoyl = O=C(c1ccc2ccccc2n1)*; Cha = N[C@@H](CC1CCCCC1)C(=O)O; Agb = N=C(N)NCC[C@H](N)C(=O)O; Agp = N=C(N)NC[C@H](N)C(=O)O; Chg = N[C@H](C(=O)O)C1CCCCC1; Phg = N[C@H](C(=O)O)c1ccccc1; Nle = CCCC[C@H](N)C(=O)O; Dab = NCC[C@H](N)C(=O)O; Nva = CCC[C@H](N)C(=O)O; Dap = NC[C@H](N)C(=O)O; PhAc = O=C(Cc1ccccc1)*; X1 = O=C(Cn1ccnc1)*
Target: Neuromedin-U receptor 2 (Homo sapiens, UniProt Q9GZQ4)
Test: Agonist activity at human NMUR2 expressed in HEK293 cells at 1 to 100 nM by calcium mobilization assay relative to NMU
Format: functional, cell-based
In short: (§1)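 HEK293 cells transiently transfected with human NMUR1 or NMUR2 plasmid (FuGENE6), reseeded 18 h post-transfection at 4.0 × 10^4 cells/well on poly-D-lysine. After 18 h, loaded 40 min with 4 μM Fluo-4-AM in HBSS/HEPES/probenecid buffer pH 7.4 with 1% FCS, then washed. Peptides in buffer with 0.05% BSA and 0.001% Triton X-100. Maximal FLIPR signal expressed as % of hNMU at 1000 nM.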

Chain of Neuromedin-U receptor 2 (Q9GZQ4 whole entry): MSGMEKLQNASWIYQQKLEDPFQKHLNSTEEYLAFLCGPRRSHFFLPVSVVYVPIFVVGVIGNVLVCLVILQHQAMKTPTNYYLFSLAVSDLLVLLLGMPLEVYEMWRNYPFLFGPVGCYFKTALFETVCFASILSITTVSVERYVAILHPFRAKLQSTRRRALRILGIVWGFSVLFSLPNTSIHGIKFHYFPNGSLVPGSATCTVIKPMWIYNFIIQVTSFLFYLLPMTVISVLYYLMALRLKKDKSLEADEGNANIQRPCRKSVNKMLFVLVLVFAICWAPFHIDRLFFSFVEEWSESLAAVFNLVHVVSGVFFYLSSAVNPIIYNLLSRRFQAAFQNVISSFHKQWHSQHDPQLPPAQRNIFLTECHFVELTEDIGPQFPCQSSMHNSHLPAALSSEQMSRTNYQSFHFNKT

SMILES | Activity
CC(C)C[C@H](NC(=O)CCc1ccccc1)C(=O)N[C@@H](Cc1ccccc1)C(=O)N[C@@H](CCCNC(=N)N)C(=O)N1CCC[C@H]1C(=O)N[C@@H](CCCNC(=N)N)C(=O)N[C@@H](CC(=O)O)C(N)=O (Hydrocinnamoyl-LFRPRD-NH2) | inactive
CC(C)C[C@H](NC(=O)CCc1ccccc1)C(=O)N[C@@H](Cc1ccc(O)cc1)C(=O)N[C@@H](CCCNC(=N)N)C(=O)N1CCC[C@H]1C(=O)N[C@@H](CCCNC(=N)N)C(=O)N[C@@H](CC(N)=O)C(N)=O (Hydrocinnamoyl-LYRPRN-NH2) | inactive
CC(C)C[C@H](NC(=O)CCc1ccccc1)C(=O)N[C@@H](CC1CCCCC1)C(=O)N[C@@H](CCCNC(=N)N)C(=O)N1CCC[C@H]1C(=O)N[C@@H](CCCNC(=N)N)C(=O)N[C@@H](CC(N)=O)C(N)=O (Hydrocinnamoyl-L[Cha]RPRN-NH2) | Active
CC(C)C[C@H](NC(=O)CCc1ccccc1)C(=O)N[C@H](C(=O)N[C@@H](CCCNC(=N)N)C(=O)N1CCC[C@H]1C(=O)N[C@@H](CCCNC(=N)N)C(=O)N[C@@H](CC(N)=O)C(N)=O)c1ccccc1 (Hydrocinnamoyl-L[Phg]RPRN-NH2) | inactive
CC(C)C[C@H](NC(=O)[C@H](CCCNC(=N)N)NC(=O)[C@@H]1CCCN1C(=O)[C@H](CCCNC(=N)N)NC(=O)[C@H](Cc1ccccc1)NC(=O)[C@H](CC(C)C)NC(=O)CCc1ccccc1)C(N)=O (Hydrocinnamoyl-LFRPRL-NH2) | inactive
CC(C)C[C@H](NC(=O)CCc1ccccc1)C(=O)N[C@@H](Cc1ccccc1)C(=O)N[C@@H](CCN)C(=O)N1CCC[C@H]1C(=O)N[C@@H](CCCNC(=N)N)C(=O)N[C@@H](CC(N)=O)C(N)=O (Hydrocinnamoyl-LF[Dab]PRN-NH2) | Active
CC(C)C[C@H](NC(=O)CCC1CCCCC1)C(=O)N[C@@H](CC1CCCCC1)C(=O)N[C@@H](CN)C(=O)N1CCC[C@H]1C(=O)N[C@@H](CCCNC(=N)N)C(=O)N[C@@H](CC(N)=O)C(N)=O ({Propanoyl(3-cHex)}-L[Cha][Dap]PRN-NH2) | Active
CC[C@H](C)[C@H](NC(=O)[C@H](CC(C)C)NC(=O)CCC1CCCCC1)C(=O)N[C@@H](CN)C(=O)N1CCC[C@H]1C(=O)N[C@@H](CCCNC(=N)N)C(=O)N[C@@H](CC(N)=O)C(N)=O ({Propanoyl(3-cHex)}-LI[Dap]PRN-NH2) | Active
CC(C)C[C@H](NC(=O)CCc1ccccc1)C(=O)N[C@@H](Cc1ccccc1)C(=O)N[C@@H](CNC(=N)N)C(=O)N1CCC[C@H]1C(=O)N[C@@H](CCCNC(=N)N)C(=O)N[C@@H](CC(N)=O)C(N)=O (Hydrocinnamoyl-LF[Agp]PRN-NH2) | Active
CCCC[C@H](NC(=O)[C@H](CC(C)C)NC(=O)CCC1CCCCC1)C(=O)N[C@@H](CN)C(=O)N1CCC[C@H]1C(=O)N[C@@H](CCCNC(=N)N)C(=O)N[C@@H](CC(N)=O)C(N)=O ({Propanoyl(3-cHex)}-L[Nle][Dap]PRN-NH2) | Active
CC(C)C[C@H](NC(=O)CCCC1CCCCC1)C(=O)N[C@@H](Cc1ccccc1)C(=O)N[C@@H](CCCNC(=N)N)C(=O)N1CCC[C@H]1C(=O)N[C@@H](CCCNC(=N)N)C(=O)N[C@@H](CC(N)=O)C(N)=O ({Butanoyl(4-cHex)}-LFRPRN-NH2) | Active
CC(C)C[C@H](NC(=O)CCC1CCCCC1)C(=O)N[C@@H](Cc1ccccc1)C(=O)N[C@@H](CCCNC(=N)N)C(=O)N1CCC[C@H]1C(=O)N[C@@H](CCCNC(=N)N)C(=O)N[C@@H](CC(N)=O)C(N)=O ({Propanoyl(3-cHex)}-LFRPRN-NH2) | Active
CC(C)C[C@H](NC(=O)CCC1CCCCC1)C(=O)N[C@H](C(=O)N[C@@H](CN)C(=O)N1CCC[C@H]1C(=O)N[C@@H](CCCNC(=N)N)C(=O)N[C@@H](CC(N)=O)C(N)=O)C1CCCCC1 ({Propanoyl(3-cHex)}-L[Chg][Dap]PRN-NH2) | Active
CC(C)C[C@H](NC(=O)CCc1ccccc1)C(=O)N[C@@H](Cc1ccccc1)C(=O)N[C@@H](CCNC(=N)N)C(=O)N1CCC[C@H]1C(=O)N[C@@H](CCCNC(=N)N)C(=O)N[C@@H](CC(N)=O)C(N)=O (Hydrocinnamoyl-LF[Agb]PRN-NH2) | Active
CC(C)C[C@H](NC(=O)CCc1ccccc1)C(=O)N[C@@H](Cc1ccccc1)C(=O)N[C@@H](CN)C(=O)N1CCC[C@H]1C(=O)N[C@@H](CCCNC(=N)N)C(=O)N[C@@H](CC(N)=O)C(N)=O (Hydrocinnamoyl-LF[Dap]PRN-NH2) | Active
CC(C)C[C@H](NC(=O)CCc1ccccc1)C(=O)N[C@@H](Cc1ccccc1)C(=O)N[C@@H](CCCCN)C(=O)N1CCC[C@H]1C(=O)N[C@@H](CCCNC(=N)N)C(=O)N[C@@H](CC(N)=O)C(N)=O (Hydrocinnamoyl-LFKPRN-NH2) | inactive
CC(C)C[C@H](NC(=O)CCC1CCCCC1)C(=O)N[C@@H](CC1CCCCC1)C(=O)N[C@@H](CCCNC(=N)N)C(=O)N1CCC[C@H]1C(=O)N[C@@H](CCCNC(=N)N)C(=O)N[C@@H](CC(N)=O)C(N)=O ({Propanoyl(3-cHex)}-L[Cha]RPRN-NH2) | Active
CC(C)C[C@H](NC(=O)CCCc1ccccc1)C(=O)N[C@@H](Cc1ccccc1)C(=O)N[C@@H](CCCNC(=N)N)C(=O)N1CCC[C@H]1C(=O)N[C@@H](CCCNC(=N)N)C(=O)N[C@@H](CC(N)=O)C(N)=O ({Butanoyl(4-Ph)}-LFRPRN-NH2) | Active
CCC[C@H](NC(=O)[C@H](CC(C)C)NC(=O)CCC1CCCCC1)C(=O)N[C@@H](CN)C(=O)N1CCC[C@H]1C(=O)N[C@@H](CCCNC(=N)N)C(=O)N[C@@H](CC(N)=O)C(N)=O ({Propanoyl(3-cHex)}-L[Nva][Dap]PRN-NH2) | Active

Target: T1, Neuromedin-U receptor 1 (Homo sapiens) (UniProt Q9HB89)
T1 sequence (whole entry): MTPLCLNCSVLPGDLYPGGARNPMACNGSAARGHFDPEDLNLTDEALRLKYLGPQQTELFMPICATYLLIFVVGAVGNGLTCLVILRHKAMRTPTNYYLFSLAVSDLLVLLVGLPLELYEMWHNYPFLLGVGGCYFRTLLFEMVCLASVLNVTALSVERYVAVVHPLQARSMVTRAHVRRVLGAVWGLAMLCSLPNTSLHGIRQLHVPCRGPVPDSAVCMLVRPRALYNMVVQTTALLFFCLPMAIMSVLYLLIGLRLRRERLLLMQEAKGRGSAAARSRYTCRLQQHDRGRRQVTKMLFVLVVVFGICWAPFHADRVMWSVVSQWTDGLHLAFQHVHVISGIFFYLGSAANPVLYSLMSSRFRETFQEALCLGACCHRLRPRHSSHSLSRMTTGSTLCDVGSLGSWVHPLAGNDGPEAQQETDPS
Test: Agonist activity at human NMUR1 expressed in HEK293 cells at 1 to 100 nM by calcium mobilization assay relative to NMU
Format: functional, cell-based
In short: as §1

SMILES | Activity
CC(C)C[C@H](NC(=O)CCc1ccccc1)C(=O)N[C@@H](Cc1ccccc1)C(=O)N[C@@H](CCCNC(=N)N)C(=O)N1CCC[C@H]1C(=O)N[C@@H](CCCNC(=N)N)C(=O)N[C@@H](CC(=O)O)C(N)=O (Hydrocinnamoyl-LFRPRD-NH2) | inactive
N=C(N)NCCC[C@H](NC(=O)[C@@H]1CCCN1C(=O)[C@H](CCCNC(=N)N)NC(=O)[C@H](Cc1ccccc1)NC(=O)[C@H](Cc1ccccc1)NC(=O)c1ccc2ccccc2n1)C(=O)N[C@@H](CC(N)=O)C(N)=O (Quinaldoyl-FFRPRN-NH2) | inactive
CC(C)C[C@H](NC(=O)CCc1ccccc1)C(=O)N[C@@H](Cc1ccc(O)cc1)C(=O)N[C@@H](CCCNC(=N)N)C(=O)N1CCC[C@H]1C(=O)N[C@@H](CCCNC(=N)N)C(=O)N[C@@H](CC(N)=O)C(N)=O (Hydrocinnamoyl-LYRPRN-NH2) | inactive
N=C(N)NCCC[C@H](NC(=O)[C@@H]1CCCN1C(=O)[C@H](CCCNC(=N)N)NC(=O)[C@H](Cc1ccccc1)NC(=O)[C@H](Cc1ccccc1)NC(=O)Cc1ccncc1)C(=O)N[C@@H](CC(N)=O)C(N)=O ({Acetyl(4-pyridyl)}-FFRPRN-NH2) | Active
CC(C)C[C@H](NC(=O)CCc1ccccc1)C(=O)N[C@H](C(=O)N[C@@H](CCCNC(=N)N)C(=O)N1CCC[C@H]1C(=O)N[C@@H](CCCNC(=N)N)C(=O)N[C@@H](CC(N)=O)C(N)=O)c1ccccc1 (Hydrocinnamoyl-L[Phg]RPRN-NH2) | inactive
CC(C)C[C@H](NC(=O)[C@H](CCCNC(=N)N)NC(=O)[C@@H]1CCCN1C(=O)[C@H](CCCNC(=N)N)NC(=O)[C@H](Cc1ccccc1)NC(=O)[C@H](CC(C)C)NC(=O)CCc1ccccc1)C(N)=O (Hydrocinnamoyl-LFRPRL-NH2) | inactive
N=C(N)NCCC[C@H](NC(=O)[C@@H]1CCCN1C(=O)[C@H](CCCNC(=N)N)NC(=O)[C@H](Cc1ccccc1)NC(=O)[C@H](Cc1ccccc1)NC(=O)CCc1cccnc1)C(=O)N[C@@H](CC(N)=O)C(N)=O ({Propanoyl(3-(3-pyridyl))}-FFRPRN-NH2) | Active
N=C(N)NCCC[C@H](NC(=O)[C@@H]1CCCN1C(=O)[C@H](CCCNC(=N)N)NC(=O)[C@H](Cc1ccccc1)NC(=O)[C@H](Cc1ccccc1)NC(=O)Cn1ccnc1)C(=O)N[C@@H](CC(N)=O)C(N)=O (X1-FFRPRN-NH2) | Active
N=C(N)NCCC[C@H](NC(=O)[C@@H]1CCCN1C(=O)[C@H](CCCNC(=N)N)NC(=O)[C@H](Cc1ccccc1)NC(=O)[C@H](Cc1ccccc1)NC(=O)Cc1ccccn1)C(=O)N[C@@H](CC(N)=O)C(N)=O ({Acetyl(pyridin-2-yl)}-FFRPRN-NH2) | Active
N=C(N)NCCC[C@H](NC(=O)[C@@H]1CCCN1C(=O)[C@H](CCCNC(=N)N)NC(=O)[C@H](Cc1ccccc1)NC(=O)[C@H](Cc1ccccc1)NC(=O)Cc1cccnc1)C(=O)N[C@@H](CC(N)=O)C(N)=O ({Acetyl(3-pyridyl)}-FFRPRN-NH2) | Active
N=C(N)NCCC[C@H](NC(=O)[C@@H]1CCCN1C(=O)[C@H](CCCNC(=N)N)NC(=O)[C@H](Cc1ccccc1)NC(=O)[C@H](Cc1cccc2ccccc12)NC(=O)CCc1cccnc1)C(=O)N[C@@H](CC(N)=O)C(N)=O ({Propanoyl(3-(3-pyridyl))}-[1Nal]FRPRN-NH2) | Active
N=C(N)NCCC[C@H](NC(=O)[C@@H]1CCCN1C(=O)[C@H](CCCNC(=N)N)NC(=O)[C@H](Cc1ccccc1)NC(=O)[C@H](Cc1ccccc1)NC(=O)c1ccc2ncccc2c1)C(=O)N[C@@H](CC(N)=O)C(N)=O ({Quinoline(6-carbonyl)}-FFRPRN-NH2) | inactive
CC(C)C[C@H](NC(=O)Cc1ccccc1)C(=O)N[C@@H](Cc1ccccc1)C(=O)N[C@@H](CCCNC(=N)N)C(=O)N1CCC[C@H]1C(=O)N[C@@H](CCCNC(=N)N)C(=O)N[C@@H](CC(N)=O)C(N)=O (PhAc-LFRPRN-NH2) | Active
N=C(N)NCCC[C@H](NC(=O)[C@@H]1CCCN1C(=O)[C@H](CCCNC(=N)N)NC(=O)[C@H](Cc1ccccc1)NC(=O)[C@H](Cc1c[nH]c2ccccc12)NC(=O)CCc1cccnc1)C(=O)N[C@@H](CC(N)=O)C(N)=O ({Propanoyl(3-(3-pyridyl))}-WFRPRN-NH2) | Active
CC(C)C[C@H](NC(=O)CCc1cccnc1)C(=O)N[C@@H](Cc1ccccc1)C(=O)N[C@@H](CCCNC(=N)N)C(=O)N1CCC[C@H]1C(=O)N[C@@H](CCCNC(=N)N)C(=O)N[C@@H](CC(N)=O)C(N)=O ({Propanoyl(3-(3-pyridyl))}-LFRPRN-NH2) | Active
